Experimental data reported in ChEMBL document CHEMBL2040828 (J Med Chem, 2012).

Columns and labels:
Hepatitis C virus = assay: Antiviral activity against HCV by cell based replicon assay; type: functional, organism-based, Hepacivirus hominis
[1] = Irreversible inhibition of hepatitis C virus NS5B polymerase; set-up: species or system Hepacivirus hominis
[2] = AUC in rat at 10 mg/kg, po; type: ADME, organism-based; set-up: dose 10 mg/kg, route oral; conditions: plasma
Summary of the method: (§1)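 Single-dose pharmacokinetics: rats were dosed at 10 mg/kg, and monkeys and dogs at 3 mg/kg. Oral AUC, clearance, half-life and bioavailability were determined. All doses were given in 0.4% MC vehicle.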

Cytochrome P450 3A4 = Cytochrome P450 3A4 (Homo sapiens, UniProt P08684); assay: Inhibition of CYP3A4 up to 30 uM; type: ADME
Cytochrome P450 2D6 = Cytochrome P450 2D6 (Homo sapiens, UniProt P10635); assay: Inhibition of CYP2D6 up to 30 uM; type: ADME
[3] = Half life in rat at 10 mg/kg, iv; type: ADME, organism-based; set-up: dose 10 mg/kg, route intravenous; conditions: in vivo; summary of the method: as §1
Plasma [4] = assay: Metabolic stability in monkey plasma up to 3 hrs; type: ADME, cell-free, Macaca mulatta; conditions: rhesus monkey
[5] = Oral bioavailability in dog at 3 mg/kg; type: ADME, organism-based, Canis lupus familiaris; conditions: in vivo; summary of the method: as §1
Plasma [6] = assay: Metabolic stability in dog plasma up to 3 hrs; type: ADME, cell-free, Canis lupus familiaris
[7] = Half life in monkey at 3 mg/kg, iv; type: ADME, organism-based, Macaca mulatta; set-up: dose 3 mg/kg, route intravenous; conditions: rhesus monkey, in vivo; summary of the method: as §1
[8] = Oral bioavailability in monkey at 3 mg/kg; type: ADME, organism-based, Macaca mulatta; conditions: rhesus monkey, in vivo; summary of the method: as §1
[9] = Oral bioavailability in rat at 10 mg/kg; type: ADME, organism-based; conditions: in vivo; summary of the method: as §1
[10] = Induction of cytochrome P450 activity at 10 uM; type: ADME
[11] = AUC in monkey at 3 mg/kg, po; type: ADME, organism-based, Macaca mulatta; set-up: dose 3 mg/kg, route oral; conditions: rhesus monkey, plasma; summary of the method: as §1
[12] = Clearance in monkey at 3 mg/kg; type: ADME, organism-based, Macaca mulatta; set-up: dose 3 mg/kg; conditions: rhesus monkey, in vivo; summary of the method: as §1
[13] = Clearance in rat at 10 mg/kg; type: ADME, organism-based; set-up: dose 10 mg/kg; conditions: in vivo; summary of the method: as §1
[14] = AUC in dog at 3 mg/kg, po; type: ADME, organism-based, Canis lupus familiaris; set-up: dose 3 mg/kg, route oral; conditions: plasma; summary of the method: as §1
Cytochrome P450 2C9 = Cytochrome P450 2C9 (Homo sapiens, UniProt P11712); assay: Inhibition of CYP2C9 up to 30 uM; type: ADME
[15] = Drug level in rat liver at 10 mg/kg, iv after 6 hrs; type: ADME, organism-based; set-up: dose 10 mg/kg, route intravenous; conditions: read-out: Drug uptake
Plasma [16] = assay: Metabolic stability in human plasma up to 3 hrs; type: ADME, cell-free
[17] = Clearance in dog at 3 mg/kg; type: ADME, organism-based, Canis lupus familiaris; set-up: dose 3 mg/kg; conditions: in vivo; summary of the method: as §1
[18] = Half life in dog at 3 mg/kg, iv; type: ADME, organism-based, Canis lupus familiaris; set-up: dose 3 mg/kg, route intravenous; conditions: in vivo; summary of the method: as §1
Plasma [19] = assay: Metabolic stability in rat plasma up to 3 hrs; type: ADME, cell-free
Lupus La protein = target: T1, Lupus La protein (Homo sapiens, UniProt P05455); assay: Binding affinity to human La antigen by NMR based ALARM assay; type: ADME
T1 sequence (P05455 whole entry): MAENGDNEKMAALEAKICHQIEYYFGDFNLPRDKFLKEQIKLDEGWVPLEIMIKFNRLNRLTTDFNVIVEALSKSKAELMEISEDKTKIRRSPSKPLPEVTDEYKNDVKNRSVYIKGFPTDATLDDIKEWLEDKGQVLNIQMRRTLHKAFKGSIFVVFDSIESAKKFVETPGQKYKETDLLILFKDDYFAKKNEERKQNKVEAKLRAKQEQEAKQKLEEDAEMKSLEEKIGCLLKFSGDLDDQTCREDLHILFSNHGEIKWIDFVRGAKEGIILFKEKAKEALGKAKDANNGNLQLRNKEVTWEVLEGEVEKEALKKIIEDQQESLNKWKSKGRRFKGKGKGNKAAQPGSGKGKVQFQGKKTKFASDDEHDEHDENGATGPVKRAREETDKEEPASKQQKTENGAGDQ
Summary of the method: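 NMR-based ALARM assay. The compound was incubated with human La antigen, and NMR was used to monitor reaction with the antigen's reactive thiols.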

Salmonella typhimurium [20] = assay: Mutagenic activity in Salmonella typhimurium by mini-AMES test in presence of S9 fraction; type: toxicity, organism-based; conditions: salmonella enterica subsp. enterica serovar typhimurium
Salmonella typhimurium [21] = assay: Mutagenic activity in Salmonella typhimurium by mini-AMES test in absence of S9 fraction; type: toxicity, organism-based; conditions: salmonella enterica subsp. enterica serovar typhimurium
[22] = Mutagenic activity in micronuclei assessed as induction of chromosomal damage

Chain of Cytochrome P450 2D6 (P10635 whole entry): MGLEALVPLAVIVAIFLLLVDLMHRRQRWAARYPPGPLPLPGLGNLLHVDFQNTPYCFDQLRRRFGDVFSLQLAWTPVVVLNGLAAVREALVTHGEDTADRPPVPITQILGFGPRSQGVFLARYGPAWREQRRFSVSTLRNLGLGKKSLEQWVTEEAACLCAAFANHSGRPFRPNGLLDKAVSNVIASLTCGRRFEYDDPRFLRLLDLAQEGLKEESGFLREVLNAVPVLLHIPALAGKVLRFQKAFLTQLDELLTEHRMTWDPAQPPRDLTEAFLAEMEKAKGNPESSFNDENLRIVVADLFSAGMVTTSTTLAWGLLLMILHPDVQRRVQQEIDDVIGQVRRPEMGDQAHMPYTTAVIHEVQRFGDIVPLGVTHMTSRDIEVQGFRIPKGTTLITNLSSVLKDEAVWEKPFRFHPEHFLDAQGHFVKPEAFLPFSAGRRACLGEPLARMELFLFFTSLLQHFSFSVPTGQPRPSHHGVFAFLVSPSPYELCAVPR
Chain of Cytochrome P450 2C9 (P11712 whole entry): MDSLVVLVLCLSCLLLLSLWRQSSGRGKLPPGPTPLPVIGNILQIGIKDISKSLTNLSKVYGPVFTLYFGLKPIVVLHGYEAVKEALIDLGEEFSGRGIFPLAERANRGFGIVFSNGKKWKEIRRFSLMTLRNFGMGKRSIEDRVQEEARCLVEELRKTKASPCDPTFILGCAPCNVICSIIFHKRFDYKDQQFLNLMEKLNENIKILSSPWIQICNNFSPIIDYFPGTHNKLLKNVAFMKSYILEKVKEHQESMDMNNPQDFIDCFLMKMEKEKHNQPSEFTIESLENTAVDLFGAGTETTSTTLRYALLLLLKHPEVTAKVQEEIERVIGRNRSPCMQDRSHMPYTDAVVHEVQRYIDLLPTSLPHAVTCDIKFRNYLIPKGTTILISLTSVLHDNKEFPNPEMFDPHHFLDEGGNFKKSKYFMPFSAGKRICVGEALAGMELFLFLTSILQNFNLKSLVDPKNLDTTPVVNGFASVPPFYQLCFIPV
Chain of Cytochrome P450 3A4 (P08684 whole entry): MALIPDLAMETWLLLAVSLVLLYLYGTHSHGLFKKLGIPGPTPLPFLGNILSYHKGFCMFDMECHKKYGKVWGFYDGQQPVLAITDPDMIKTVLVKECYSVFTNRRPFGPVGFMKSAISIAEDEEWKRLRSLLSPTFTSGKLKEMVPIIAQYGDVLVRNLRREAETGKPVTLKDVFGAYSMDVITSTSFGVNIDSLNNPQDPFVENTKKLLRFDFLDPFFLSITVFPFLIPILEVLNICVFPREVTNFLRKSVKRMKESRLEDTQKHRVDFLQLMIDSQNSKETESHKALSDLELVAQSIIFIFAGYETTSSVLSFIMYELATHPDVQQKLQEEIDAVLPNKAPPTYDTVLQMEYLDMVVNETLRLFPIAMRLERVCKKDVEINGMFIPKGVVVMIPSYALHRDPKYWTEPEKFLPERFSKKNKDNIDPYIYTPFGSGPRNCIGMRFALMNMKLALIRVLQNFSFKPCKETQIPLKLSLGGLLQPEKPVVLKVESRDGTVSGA

For Cc1ccc2c(c1)c(-c1ccc(C)[nH]c1=O)c(C(=O)O)n2Cc1cc([N+](=O)[O-])ccc1F, the EC50 (Hepatitis C virus) was 30 nM and the IC50 [1] was 13 nM.

Molecule O=C(NS(=O)(=O)C1CC1)c1c(-c2ccc[nH]c2=O)c2cc(C(F)(F)F)ccc2n1Cc1cc([N+](=O)[O-])ccc1F has an EC50 (Hepatitis C virus) of 2 nM and an IC50 [1] of 4 nM.

Molecule Cc1ccc2c(c1)c(-c1ccc[nH]c1=O)c(C(=O)NS(=O)(=O)C1CC1)n2Cc1ccnc(N)c1 has an EC50 (Hepatitis C virus) of 500 nM and an IC50 [1] of 6 nM.

Cc1ccc2c(c1)c(-c1ccc[nH]c1=O)c(C(=O)NS(=O)(=O)C1CC1)n2Cc1cc([N+](=O)[O-])ccc1F showed an AUC [2] of 0.01 µM·h, an EC50 (Hepatitis C virus) of 1 nM and an IC50 [1] of 6 nM.

Work on CC(C)(C)c1ccc2c(c1)c(-c1ccc[nH]c1=O)c(C(=O)NS(=O)(=O)C1CC1)n2Cc1cc([N+](=O)[O-])ccc1F yielded an EC50 (Hepatitis C virus) of 10 nM and an IC50 [1] of 6 nM.

For Cc1ccc2c(c1)c(-c1ccc[nH]c1=O)c(C(=O)NS(=O)(=O)C1CC1)n2Cc1cc(C(N)=O)ccc1F, the EC50 (Hepatitis C virus) was 140 nM and the IC50 [1] was 4 nM.

In the case of Cc1ccc2c(c1)c(-c1ccc[nH]c1=O)c(C(=O)NS(=O)(=O)C1CC1)n2Cc1cc([S+]([O-])C(F)(F)F)ccc1Cl (stereo not given), the EC50 (Hepatitis C virus) is reported as 3400 nM and the IC50 [1] is reported as 14 nM.

Cc1ccc2c(c1)c(-c1ccc[nH]c1=O)c(C(=O)NS(=O)(=O)C1CC1)n2Cc1cc(C#N)ccc1F gave an EC50 (Hepatitis C virus) of 220 nM and an IC50 [1] of 9 nM.

With CCc1ccc2c(c1)c(-c1ccc[nH]c1=O)c(C(=O)O)n2Cc1cc([N+](=O)[O-])ccc1F the “inhibition (INH)” value (Cytochrome P450 3A4) was “Not Active”, the “inhibition (INH)” value (Cytochrome P450 2D6) was “Not Active” and the half-life [3] was 8.2 h. The Stability (Plasma [4]) was “Stable”, the AUC [2] was 18 µM·h and the EC50 (Hepatitis C virus) was 1 nM. For the same molecule, the bioavailability [5] was 95%, the Stability (Plasma [6]) was “Stable” and the half-life [7] was 1.3 h. For the same molecule, the bioavailability [8] was 30%, the bioavailability [9] was 37% and the Activity [10] was “Not Active”. The AUC [11] was 3.4 µM·h, the clearance [12] was 10 mL/min/kg and the clearance [13] was 8 mL/min/kg. The AUC [14] was 11 µM·h, the “inhibition (INH)” value (Cytochrome P450 2C9) was “Not Active” and the IC50 [1] was 5 nM. The concentration at 6 h [15] was 460 nM, the Stability (Plasma [16]) was “Stable” and the clearance [17] was 10 mL/min/kg. The half-life [18] was 1.2 h, the Stability (Plasma [19]) was “Stable” and the Activity (Lupus La protein) was “Not Active”. For the same molecule, the Activity (Salmonella typhimurium [20]) was “Non-toxic”, the Activity (Salmonella typhimurium [21]) was “Non-toxic” and the Activity [22] was “Non-toxic”.

Work on Cc1ccc2c(c1)c(-c1ccc(C)[nH]c1=O)c(C(=O)NS(C)(=O)=O)n2Cc1cc([N+](=O)[O-])ccc1F yielded an EC50 (Hepatitis C virus) of 8 nM and an IC50 [1] of 6 nM.

Molecule Cc1ccc2c(c1)c(-c1ccc[nH]c1=O)c(C(=O)NS(=O)(=O)C1CC1)n2Cc1cccc(C)c1F has an EC50 (Hepatitis C virus) of 380 nM and an IC50 [1] of 4 nM.

Work on Cc1ccc2c(c1)c(-c1ccc[nH]c1=O)c(C(=O)NS(=O)(=O)C1CC1)n2Cc1cc(S(C)(=O)=O)ccc1F yielded an EC50 (Hepatitis C virus) of 580 nM and an IC50 [1] of 6 nM.

Molecule Cc1ccc2c(c1)c(-c1ccc[nH]c1=O)c(C(=O)NS(=O)(=O)C(C)C)n2Cc1cc([N+](=O)[O-])ccc1F has an EC50 (Hepatitis C virus) of 3 nM and an IC50 [1] of 4 nM.

Work on Cc1ccc2c(c1)c(-c1ccc[nH]c1=O)c(C(=O)NS(=O)(=O)C1CC1)n2Cc1cc([N+](=O)[O-])ccc1Cl yielded an EC50 (Hepatitis C virus) of 16 nM and an IC50 [1] of 7 nM.

Cc1ccc2c(c1)c(-c1ccc[nH]c1=O)c(C(=O)NS(=O)(=O)C1CC1)n2Cc1cc(S(N)(=O)=O)ccc1F gave an EC50 (Hepatitis C virus) of 550 nM and an IC50 [1] of 5 nM.

CCc1ccc2c(c1)c(-c1ccc[nH]c1=O)c(C(=O)NS(=O)(=O)C1CC1)n2Cc1cc([N+](=O)[O-])ccc1F showed an AUC [2] of 0.17 µM·h, an EC50 (Hepatitis C virus) of 1 nM and an IC50 [1] of 4 nM. The Activity (Lupus La protein) was “Not Active”, the Activity (Salmonella typhimurium [20]) was “Non-toxic” and the Activity (Salmonella typhimurium [21]) was “Non-toxic”. For the same molecule, the Activity [22] was “Non-toxic”.

For Cc1ccc2c(c1)c(-c1ccc[nH]c1=O)c(C(=O)NS(=O)(=O)N(C)C)n2Cc1cc([N+](=O)[O-])ccc1F, the EC50 (Hepatitis C virus) was 0.5 nM and the IC50 [1] was 5 nM.
